From ChEMBL document CHEMBL1146292, “Dual serotonin transporter/histamine H3 ligands: Optimization of the H3 pharmacophore” (Bioorg Med Chem Lett, 2007)

Tests used:
Histamine H3 receptor = Histamine H3 receptor (Homo sapiens, UniProt Q9Y5N1); test: Binding affinity to human histamine H3 receptor
Summary of the method: (§1)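 Means of at least three independent experiments, each run in triplicate; standard error of the mean reported.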

[1] = molecular target: Sodium-dependent serotonin transporter (Rattus norvegicus, UniProt P31652); test: Binding affinity to rat SERT; summary of the method: as §1
[2] = molecular target: Sodium-dependent serotonin transporter (Homo sapiens, UniProt P31645); test: Binding affinity to human SERT
[3] = Drug level in mouse brain at 10 mg/kg, ip after 24 hrs; assay type: ADME, organism-based; set-up: dose 10 mg/kg, route intraperitoneal; conditions: read-out: Drug uptake
Summary of the method: (§2)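 Mice given a single 10 mg/kg intraperitoneal dose. Brain drug concentration measured at 1 h and at 24 h post-dose, n = 3.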

[4] = Drug level in mouse brain at 10 mg/kg, ip after 1 hr; assay type: ADME, organism-based; set-up: dose 10 mg/kg, route intraperitoneal; conditions: read-out: Drug uptake; summary of the method: as §2
Mus musculus = test: Effect on 5-HTP-induced head twitch in mouse at 10 mg/kg, ip after 1 hr relative to control; assay type: functional; conditions: route intraperitoneal
Summary of the method: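 5-HTP-induced head-twitch model in mice. Test agent given at 10 mg/kg intraperitoneally, n = 4 per compound. Head twitches scored at 1 h and 24 h post-dose and expressed as percent of the control response.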

Chain of Sodium-dependent serotonin transporter (Homo sapiens, UniProt P31645) (P31645 whole entry): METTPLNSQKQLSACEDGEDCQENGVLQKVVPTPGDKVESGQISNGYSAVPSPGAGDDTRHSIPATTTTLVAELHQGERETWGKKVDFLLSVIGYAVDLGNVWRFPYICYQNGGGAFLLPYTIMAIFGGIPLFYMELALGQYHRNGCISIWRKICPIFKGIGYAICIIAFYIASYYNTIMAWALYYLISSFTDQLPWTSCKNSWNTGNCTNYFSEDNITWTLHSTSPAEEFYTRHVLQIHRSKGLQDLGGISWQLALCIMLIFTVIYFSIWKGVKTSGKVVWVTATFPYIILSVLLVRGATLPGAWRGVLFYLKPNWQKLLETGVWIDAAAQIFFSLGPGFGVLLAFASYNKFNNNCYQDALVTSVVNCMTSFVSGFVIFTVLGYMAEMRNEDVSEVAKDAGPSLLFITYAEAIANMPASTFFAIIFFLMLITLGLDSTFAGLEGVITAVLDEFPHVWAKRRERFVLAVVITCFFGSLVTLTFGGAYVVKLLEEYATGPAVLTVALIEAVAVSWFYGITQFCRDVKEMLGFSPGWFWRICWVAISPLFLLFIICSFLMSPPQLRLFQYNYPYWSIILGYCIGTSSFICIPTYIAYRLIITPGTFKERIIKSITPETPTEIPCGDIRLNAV
Chain of Histamine H3 receptor (Q9Y5N1 whole entry): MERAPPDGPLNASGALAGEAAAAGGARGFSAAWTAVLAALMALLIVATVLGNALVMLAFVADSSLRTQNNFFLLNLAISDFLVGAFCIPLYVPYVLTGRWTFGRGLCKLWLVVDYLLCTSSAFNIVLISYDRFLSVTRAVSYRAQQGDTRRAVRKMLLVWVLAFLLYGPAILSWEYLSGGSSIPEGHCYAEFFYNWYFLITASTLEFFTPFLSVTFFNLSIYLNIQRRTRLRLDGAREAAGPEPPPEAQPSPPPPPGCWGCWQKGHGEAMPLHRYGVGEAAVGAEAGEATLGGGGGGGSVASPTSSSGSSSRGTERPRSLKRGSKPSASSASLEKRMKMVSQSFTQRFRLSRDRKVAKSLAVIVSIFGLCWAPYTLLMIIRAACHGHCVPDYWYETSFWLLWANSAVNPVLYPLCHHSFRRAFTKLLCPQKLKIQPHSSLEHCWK
Chain of Sodium-dependent serotonin transporter (Rattus norvegicus, UniProt P31652) (P31652 whole entry): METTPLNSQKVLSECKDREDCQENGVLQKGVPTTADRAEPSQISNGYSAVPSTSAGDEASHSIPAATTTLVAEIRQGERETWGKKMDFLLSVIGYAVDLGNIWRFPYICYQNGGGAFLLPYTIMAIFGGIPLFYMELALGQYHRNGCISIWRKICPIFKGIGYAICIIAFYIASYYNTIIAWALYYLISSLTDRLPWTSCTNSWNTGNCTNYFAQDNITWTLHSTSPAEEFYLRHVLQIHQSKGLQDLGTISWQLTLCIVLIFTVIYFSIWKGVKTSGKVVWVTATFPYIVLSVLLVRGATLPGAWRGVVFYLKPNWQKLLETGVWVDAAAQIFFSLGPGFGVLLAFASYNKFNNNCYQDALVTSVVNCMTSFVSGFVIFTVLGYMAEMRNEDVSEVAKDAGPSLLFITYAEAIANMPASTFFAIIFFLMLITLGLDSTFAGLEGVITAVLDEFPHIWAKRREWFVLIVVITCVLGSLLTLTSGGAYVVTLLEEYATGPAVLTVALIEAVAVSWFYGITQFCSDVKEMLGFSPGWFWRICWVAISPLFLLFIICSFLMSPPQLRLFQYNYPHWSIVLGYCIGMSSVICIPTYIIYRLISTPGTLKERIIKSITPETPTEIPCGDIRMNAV

CCN(CC)CCCOc1ccc2c(c1)CN(C)CC2c1ccc(OC)cc1 (centres undefined)
Ki (Histamine H3 receptor): 1.7 nM
Ki [1]: 2.2 nM

COc1ccc(C2CN(C)Cc3cc(OCCCN4CCN(C5CC5)CC4)ccc32)cc1 (centres undefined)
Ki (Histamine H3 receptor): 30 nM
Ki [1]: 10 nM
Ki [2]: 18 nM

COc1ccc(C2CN(C)Cc3cc(OCCCN4CCC(C#N)CC4)ccc32)cc1 (centres undefined)
Ki (Histamine H3 receptor): 7.4 nM
Ki [1]: 5.3 nM
Ki [2]: 5.3 nM

COc1ccc(C2CN(C)Cc3cc(OCCCN4CCC(F)CC4)ccc32)cc1 (centres undefined)
concentration at 24 h [3]: 2.5 µM
concentration at 1 h [4]: 6.1 µM
Ki [1]: 1.6 nM
Activity (Mus musculus): >500%
Ki [2]: 2.9 nM

COc1ccc(C2CN(C)Cc3cc(OCCCN4CCC(F)(F)CC4)ccc32)cc1 (centres undefined)
Ki (Histamine H3 receptor): 8.7 nM
Ki [1]: 5.7 nM
Ki [2]: 6.5 nM

COc1ccc(C2CN(C)Cc3cc(OCCCN4CCN(C(C)=O)CC4)ccc32)cc1 (centres undefined)
Ki (Histamine H3 receptor): 267 nM
Ki [1]: 15 nM
Ki [2]: 42 nM

CCN1CCN(CCCOc2ccc3c(c2)CN(C)CC3c2ccc(OC)cc2)CC1 (centres undefined)
Ki (Histamine H3 receptor): 12 nM
Ki [1]: 1.5 nM

COc1ccc(C2CN(C)Cc3cc(OCCCN4CCN(C(C)C)CC4)ccc32)cc1 (centres undefined)
Ki (Histamine H3 receptor): 9.7 nM
Ki [1]: 1.3 nM
Ki [2]: 1.8 nM

COc1ccc(C2CN(C)Cc3cc(OCCCN4CCN(C(=O)C(C)C)CC4)ccc32)cc1 (centres undefined)
Ki (Histamine H3 receptor): 509 nM
Ki [1]: 15 nM
Ki [2]: 15 nM

COc1ccc(C2CN(C)Cc3cc(OCCCN4CCC(C(F)(F)F)CC4)ccc32)cc1 (centres undefined)
Ki (Histamine H3 receptor): 40 nM
Ki [1]: 19 nM
Ki [2]: 14 nM

COc1ccc(C2CN(C)Cc3cc(OCCCN4CCN(c5nccs5)CC4)ccc32)cc1 (centres undefined)
Ki (Histamine H3 receptor): 268 nM
Ki [1]: 2.7 nM
Ki [2]: 5.3 nM

COc1ccc(C2CN(C)Cc3cc(OCCCN4CC(F)(F)C4)ccc32)cc1 (centres undefined)
Ki (Histamine H3 receptor): 69 nM
Ki [2]: 2.9 nM

COc1ccc(C2CN(C)Cc3cc(OCCCN4CCN(c5ccccc5O)CC4)ccc32)cc1 (centres undefined)
Ki (Histamine H3 receptor): 1110 nM
Ki [1]: 5.7 nM
Ki [2]: 7.2 nM

COc1ccc(C2CN(C)Cc3cc(OCCCN(C4CC4)C4CC4)ccc32)cc1 (centres undefined)
Ki (Histamine H3 receptor): 7.4 nM
Ki [1]: 7.6 nM
Ki [2]: 9.7 nM

COc1ccc(C2CN(C)Cc3cc(OCCCN4CCOCC4)ccc32)cc1 (centres undefined)
concentration at 24 h [3]: < 1 µM
Ki (Histamine H3 receptor): 3.8 nM
concentration at 1 h [4]: 12.5 µM
Ki [1]: 4.8 nM
Activity (Mus musculus): >500%
Ki [2]: 6.5 nM

COc1ccc(C2CN(C)Cc3cc(OCCCNC4CC4)ccc32)cc1 (centres undefined)
Ki (Histamine H3 receptor): 38 nM
Ki [1]: 3 nM
Ki [2]: 19.3 nM

COc1ccc(C2CN(C)Cc3cc(OCCCN4CCN(c5ccc(C(F)(F)F)cc5)CC4)ccc32)cc1 (centres undefined)
Ki (Histamine H3 receptor): 1440 nM
Ki [1]: 25 nM
Ki [2]: 33 nM

CCNCCCOc1ccc2c(c1)CN(C)CC2c1ccc(OC)cc1 (centres undefined)
Ki (Histamine H3 receptor): 47 nM
Ki [1]: 0.73 nM
Ki [2]: 3.4 nM

COc1ccc(C2CN(C)Cc3cc(OCCCN4CCC(CO)CC4)ccc32)cc1 (centres undefined)
Ki (Histamine H3 receptor): 9.5 nM
Ki [1]: 2 nM
Ki [2]: 3.2 nM

COc1ccc(C2CN(C)Cc3cc(OCCCN4CCCC(F)(F)C4)ccc32)cc1 (centres undefined)
Ki [1]: 10 nM
Ki [2]: 8.2 nM

COc1ccc(C2CN(C)Cc3cc(OCCCN4CCC4)ccc32)cc1 (centres undefined)
Ki [1]: 1 nM
Ki [2]: 4.8 nM

COc1ccc(C2CN(C)Cc3cc(OCCCN4CCN(c5ccncc5)CC4)ccc32)cc1 (centres undefined)
Ki (Histamine H3 receptor): 3.3 nM
Ki [1]: 5.3 nM
Ki [2]: 4 nM

COc1ccc(C2CN(C)Cc3cc(OCCCN4CCN(C(=O)c5cccn5C)CC4)ccc32)cc1 (centres undefined)
Ki (Histamine H3 receptor): 2610 nM
Ki [1]: 8.4 nM
Ki [2]: 8.8 nM

COc1ccc(C2CN(C)Cc3cc(OCCCN4CCN(C(=O)c5ccncc5)CC4)ccc32)cc1 (centres undefined)
Ki (Histamine H3 receptor): 2840 nM
Ki [1]: 21 nM
Ki [2]: 19 nM

COc1ccc(C2CN(C)Cc3cc(OCCCN4CCC(O)CC4)ccc32)cc1 (centres undefined)
Ki (Histamine H3 receptor): 11 nM
Ki [1]: 1.2 nM
Ki [2]: 3.8 nM

COc1ccc(C2CN(C)Cc3cc(OCCCN4CCC(F)(F)C4)ccc32)cc1 (centres undefined)
Ki (Histamine H3 receptor): 9.5 nM
Ki [1]: 8 nM
Ki [2]: 7.3 nM

COc1ccc(C2CN(C)Cc3cc(OCCCN4CCN(c5ccc(C#N)cc5)CC4)ccc32)cc1 (centres undefined)
Ki (Histamine H3 receptor): 144 nM
Ki [1]: 3.3 nM
Ki [2]: 8 nM

COc1ccc(C2CN(C)Cc3cc(OCCCN4CCS(=O)(=O)CC4)ccc32)cc1 (centres undefined)
Ki (Histamine H3 receptor): 106 nM
Ki [1]: 6.3 nM
Ki [2]: 12 nM
